STAT3 act – increases IL-6 driven STAT3 reporter signal; U3A cells, IL-6 STAT3-luciferase reporter, luminescence; 100% = signal with IL-6 EC80 alone; activation (% of control), % at 5.6 µM; 190,000 tested, 0.91% active; AID 871;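 active = activation above the screen-wide mean of compound activation plus 3 SD, cut at about 130% in these data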;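 note: 0% = background luminescence of wells with medium and substrate only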
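Detection: reporter luminescence signal / Assay system: STAT1-lacking human U3A cells, STAT3 luciferase reporter / Incubation: compound pre-incubation 1 h before IL-6, then 6 h stimulation at 37 °C / Control set: IL-6-only high control / Read-out: % activation relative to IL-6 control / Probe or stimulus: Interleukin-6, 33 ng/mL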
C8 TRAIL sens – caspase-8 TRAIL sensitization; NB7+C8 cells + TRAIL, ATPlite viability luminescence; inhibition (viability loss, TRAIL sensitization), % at 10 µM; 360,000 tested, 1% active;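 active = compounds causing at least 50% loss of cell viability in the single-dose screen, relative to plate controls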
STAT3 inh-1 – STAT3 signaling inhibition | U3A cells, IL-6 STAT3-luciferase reporter, luminescence; host cell line lacks STAT1 | 190,000 tested, 0.89% active | inhibition, % at 5.5 µM;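 active = inhibition above the mean inhibition across all screened compounds plus 3 SD, cut at about 44% in these data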;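 note: 0% = DMSO only wells and 100% = 100 µM nifuroxazide control wells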
STAT1 blocker – STAT1 signaling inhibition | NIH 3T3 STAT1-luciferase reporter, IFN-gamma, luminescence | inhibition, % at 5.5 µM | 200,000 tested, 0.35% active | AID 920;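 active = inhibition above a set limit, the mean inhibition across all tested compounds plus 3 SD, cut at about 34% in these data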;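 note: 0% = IFN-gamma with DMSO and 100% = IFN-gamma with 300 µM nifuroxazide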
PPC-1+TRAIL kill – kills PPC-1 cancer cells in the presence of TRAIL; 220,000 tested, 0.41% active; cell killing (% activity), % at 4 µM or 5 µM; PPC-1 cells + TRAIL, ATPLite viability luminescence;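 active = cell killing above 50% in the first pass at 4 µM, then a duplicate retest at 5 µM averaging 50% or more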;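 note: plate controls were cells with TRAIL plus DMSO for no effect and medium-only wells lacking cells for full effect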
STAT3 inh-2 – STAT3 inhibition, confirmation assay; shares compounds with STAT3 inh-1; U3A cells, IL-6 STAT3 luciferase reporter, luminescence; cell line lacks STAT1; inhibition, % at 5.7 µM; 1,200 tested, 45% active; AID 1265;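 active = inhibition above the hit cutoff computed for the primary STAT3 screen, cut at about 44% in these data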;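 note: 0% = IL-6 plus DMSO and 100% = IL-6 plus nifuroxazide control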
NFkB inh STAT3ct – counter-screen for STAT3 inhibitors: NF-kappaB inhibition; HEK293T NF-kB luciferase reporter, TNF-alpha induced; shares compounds with STAT3 inh-1; 1,200 tested, 36% active; inhibition, % at 5.7 µM;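 active = inhibition above the mean of solvent-only control wells plus 3 SD, cutoff set per campaign, cut at about 13% in these data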;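 note: 0% = TNF-alpha with DMSO and 100% = TNF-alpha with MG high control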
STAT1 inh STAT3c – inhibits STAT1, counter-screen to STAT3 inhibitors. NIH 3T3 STAT1-luciferase reporter, IFN-gamma induced, luminescence. shares compounds with STAT3 inh-1. inhibition, % at 5.7 µM. 1,200 tested, 27% active;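 active = inhibition above the mean plus 3 SD of solvent-only control wells, limit set per screening run, cut at about 16% in these data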;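 note: 0% = DMSO with IFN-gamma and 100% = nifuroxazide control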
Active calls of the source: *. Hits are enriched below; roughly 1.8% of the tested compounds scored in any of these assays.

Results for Cn1c(CN2CCCCC2)nc2cc(NC(=O)c3ccc(Cl)cc3)ccc21 ?
STAT3 act: 46.6; C8 TRAIL sens: 11.0; STAT3 inh-1: 69.5*; STAT1 blocker: -12.3; PPC-1+TRAIL kill: 19.7; STAT3 inh-2: 69.8*; NFkB inh STAT3ct: 22.7*; STAT1 inh STAT3c: -11.8

How did COC(=O)c1ccc(COC(=O)c2[nH]c(C)c(C(C)=O)c2C)o1 do in these assays?
STAT3 act: 61.6; C8 TRAIL sens: 29.0; STAT3 inh-1: 46.8*; STAT1 blocker: 23.6; PPC-1+TRAIL kill: 18.6; STAT3 inh-2: 51.9*; NFkB inh STAT3ct: 11.2; STAT1 inh STAT3c: 5.2

Results for c1ccc(C2=NNC(=NC3CC3)SC2)cc1 ?
STAT3 act: 41.8; C8 TRAIL sens: 17.3; STAT3 inh-1: 74.3*; STAT1 blocker: 26.9; PPC-1+TRAIL kill: 32.7; STAT3 inh-2: 37.7; NFkB inh STAT3ct: 11.9; STAT1 inh STAT3c: -16.9

What do the screens show for `c1ccc(-c2ncc(-c3ccn[nH]3)s2)cc1`?
STAT3 act: 65.3; C8 TRAIL sens: 42.7; STAT3 inh-1: 46.2*; STAT1 blocker: -22.4; PPC-1+TRAIL kill: 23.9; STAT3 inh-2: 1.9; NFkB inh STAT3ct: -23.8; STAT1 inh STAT3c: -112.1

How did Cc1ccc(N(C(=O)CCl)C(C(=O)NC2CCCCC2)c2cccnc2)cc1C (stereo not given) do in these assays?
STAT3 act: 40.6; STAT3 inh-1: 70.3*; STAT1 blocker: 30.1; PPC-1+TRAIL kill: 44.9; STAT3 inh-2: 101.5*; NFkB inh STAT3ct: 40.0*; STAT1 inh STAT3c: 40.0*

How did COc1ccccc1C(=O)N/N=C/c1ccc2c(c1)OCO2 do in these assays?
C8 TRAIL sens: 21.8

How did CCN(CC)S(=O)(=O)c1cc(C(=O)Nc2ccncc2)ccc1Cl do in these assays?
STAT3 act: 57.4; C8 TRAIL sens: 22.1; STAT3 inh-1: 56.0*; STAT1 blocker: 22.3; PPC-1+TRAIL kill: 17.5; STAT3 inh-2: 33.5; NFkB inh STAT3ct: 11.5; STAT1 inh STAT3c: 17.0*

How did COC(=O)c1ccccc1OCCCOc1ccc(C)cc1OC do in these assays?
STAT3 act: 55.1; STAT3 inh-1: 58.7*; STAT1 blocker: -11.2; STAT3 inh-2: 29.9; NFkB inh STAT3ct: -23.7; STAT1 inh STAT3c: -97.1

Results for COc1ccc(NC(=O)c2ccccc2NC(=O)c2cccs2)cc1 ?
C8 TRAIL sens: 1.8

What do the screens show for `Cc1cccc(C)c1NC(=O)C(C)NCc1cccs1` (stereo not given)?
C8 TRAIL sens: -6.1

How did CCCCc1ccc(NC(=S)N2CCN(c3ccccn3)CC2)cc1 do in these assays?
C8 TRAIL sens: 2.1

How did O=C(Nc1ccc(CN2CCOCC2)cc1)c1cc2ccccn2n1 do in these assays?
STAT3 act: 40.9; C8 TRAIL sens: -8.0; STAT3 inh-1: 75.8*; STAT1 blocker: 18.2; PPC-1+TRAIL kill: 49.0; STAT3 inh-2: 26.5; NFkB inh STAT3ct: -2.2; STAT1 inh STAT3c: -49.8

How did S=C(NCc1ccccn1)NN=Cc1ccccn1 do in these assays?
C8 TRAIL sens: 8.2

Results for N=c1c2c(n(Cc3ccc(Cl)cc3)c3c1CCC3)CCC2 ?
STAT3 act: 57.3; C8 TRAIL sens: 42.8; STAT3 inh-1: 53.9*; STAT1 blocker: 23.0; PPC-1+TRAIL kill: 24.7; STAT3 inh-2: 43.5*; NFkB inh STAT3ct: 4.5; STAT1 inh STAT3c: 23.7*

Results for O=C(COc1ccccc1)Nc1nccs1 ?
STAT3 act: 81.3; C8 TRAIL sens: -2.7; STAT3 inh-1: 24.3; STAT1 blocker: -27.2; PPC-1+TRAIL kill: 36.9

What do the screens show for `Nc1nc2sc3c(c2cc1C(=O)N1CCOCC1)CCCC3`?
STAT3 act: 105.6; C8 TRAIL sens: -10.7; STAT3 inh-1: -4.0; STAT1 blocker: -2.4; PPC-1+TRAIL kill: 0.8

Results for CCN(CC)CCn1c2c(c(SCC(=O)Nc3nc4ccccc4s3)nc1=O)CCC2 ?
C8 TRAIL sens: 1.8

Results for O=C(Nc1ccc2c(c1)OCO2)c1ccncc1 ?
STAT3 act: 106.3; C8 TRAIL sens: 1.8; STAT3 inh-1: 0.3; STAT1 blocker: -6.1; PPC-1+TRAIL kill: -2.3

What do the screens show for `CCOc1ccccc1N(C)S(=O)(=O)c1ccc2c(c1)N(C(C)=O)CCO2`?
C8 TRAIL sens: -13.7

Results for Cc1ccc(OCC(=O)Nc2ccc(N3CCN(C(=O)c4ccco4)CC3)cc2)cc1C ?
STAT3 act: 89.3; C8 TRAIL sens: 20.8; STAT3 inh-1: 14.9; STAT1 blocker: 6.8; PPC-1+TRAIL kill: 16.3

What do the screens show for `Cc1ccc(-c2cnc3c(Cl)c(C)nn3c2)cc1`?
STAT3 act: 33.1; C8 TRAIL sens: 44.2; STAT3 inh-1: 82.4*; STAT1 blocker: 10.8; PPC-1+TRAIL kill: 22.0; STAT3 inh-2: 41.1; NFkB inh STAT3ct: 21.6*; STAT1 inh STAT3c: -44.1

How did CCCCOc1ncnc2c1[nH]c1ccc(OCC)cc12 do in these assays?
STAT3 act: 83.2; C8 TRAIL sens: 13.9; STAT3 inh-1: 24.3; STAT1 blocker: -0.6; PPC-1+TRAIL kill: 8.8

How did O=C(Nc1ccc(-c2nc3ccccc3s2)cc1)c1cc(-n2cnnc2)ccc1Cl do in these assays?
STAT3 act: 53.3; C8 TRAIL sens: 35.9; STAT3 inh-1: 62.0*; STAT1 blocker: 3.6; PPC-1+TRAIL kill: 34.7; STAT3 inh-2: 32.8; NFkB inh STAT3ct: -1.9; STAT1 inh STAT3c: -9.6

Results for O=C(CCl)Nc1cccc(Oc2cnccn2)c1 ?
C8 TRAIL sens: 10.7

How did CCOC(=O)c1oc2ccc(S(=O)(=O)n3nc(-c4ccccc4)cc3N)cc2c1C do in these assays?
STAT3 act: 60.4; C8 TRAIL sens: 14.7; STAT3 inh-1: 54.3*; STAT1 blocker: 21.1; PPC-1+TRAIL kill: -28.9; STAT3 inh-2: 40.1; NFkB inh STAT3ct: 13.1*; STAT1 inh STAT3c: 11.8

Results for CCCCOc1ncnc2c1[nH]c1ccc(F)cc12 ?
STAT3 act: 35.2; C8 TRAIL sens: 13.2; STAT3 inh-1: 82.6*; STAT1 blocker: 22.3; PPC-1+TRAIL kill: 13.9; STAT3 inh-2: 74.2*; NFkB inh STAT3ct: 18.6*; STAT1 inh STAT3c: 31.8*

What do the screens show for `Cc1ccc(-c2nnn(CC(=O)NC(=O)NC3CCCCC3)n2)cc1`?
C8 TRAIL sens: 7.5
